Source: PubChem BioAssay (several laboratories)
Rin1 Abl inh = blocks binding of human Rin1 to Abl; P00519+Q13671; AID 588664; TR-FRET Rin1/Abl binding, biochemical; 360,000 tested, 0.4% active; inhibition, % at 7.35 µM; in the data active = inhibition above about 5%, passing the limit was not always enough
UCH37 DUB inh = blocks the human deubiquitinase UCH37; Q9Y5K5; purified proteasome/UCH37, Ub-AMC cleavage fluorescence; inhibition, % (concentration not given with the values); 330,000 tested, 0.33% active;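 active = mean inhibition over replicate wells above about 20%, limit read from the data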
Target sequence (Q9Y5K5 whole entry, looked up): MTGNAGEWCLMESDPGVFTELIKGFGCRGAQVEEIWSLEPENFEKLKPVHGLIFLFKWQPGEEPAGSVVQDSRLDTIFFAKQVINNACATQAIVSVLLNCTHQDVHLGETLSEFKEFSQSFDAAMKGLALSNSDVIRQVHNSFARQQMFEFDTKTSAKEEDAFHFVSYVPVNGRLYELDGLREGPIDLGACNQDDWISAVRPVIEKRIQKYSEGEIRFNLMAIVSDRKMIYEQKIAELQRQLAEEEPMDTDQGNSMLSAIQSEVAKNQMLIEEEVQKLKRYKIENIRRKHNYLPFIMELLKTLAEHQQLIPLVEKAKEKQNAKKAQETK
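system = Proteasome-associated human UCH37 deubiquitinase | amount = 0.15 nM proteasome as dispensed | medium = pH 7.4 Tris-HCl (50 mM) with ovalbumin, ATP-MgCl2, DTT | incubation = 30 min preincubation with enzyme, 25 min cleavage at room temperature | detection = AMC fluorescence 355/460 nm | read-out basis = percent inhibition | controls = no-proteasome and no-compound wells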
PKA-R2B act = activators of human PKA-R2B complex; P22694+P31323; PKA-R2B holoenzyme dissociation, Cy5-IP20 fluorescence polarization; R2B truncated from residue 108, S112A mutant; 0% DMSO only, 100% 113 µM cGMP; activation, % at 11.4 µM; 340,000 tested, 0.079% active; AID 504700;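 active = activation above a cutoff set at the mean over all compounds plus 3 SD, cut at about 18% in these data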;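 also: higher means more holoenzyme dissociation and a rise in polarization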
PKA-R1A act = activators of PKA-R1A complex. P00514+P68181. PKA-R1A dissociation, Cy5-IP20 fluorescence polarization; scaled: DMSO 0%, 113 µM cGMP 100%. activation, % at 11.4 µM. 340,000 tested, 0.083% active;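 active = percent activation above the mean of all tested compounds plus 3 SD, cut at about 19% in these data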;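 also: higher means more PKAc released from R1A so a rise in polarization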
Rin1 Abl conf = confirmation of inhibitors of human Rin1-Abl interaction; shares compounds with Rin1 Abl inh; TR-FRET Rin1-Abl binding, purified proteins; inhibition, % at 7.35 µM; 1,300 tested, 49% active; AID 602124
GFP quencher = quenches GFP fluorescence, counter-screen for Rin1-Abl inhibitors. AID 602125. inhibitors/quenchers counterscreen. inhibition, % at 6.75 µM. shares compounds with Rin1 Abl inh. 1,300 tested, 8.5% active;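 also: ABL1-eGFP fusion protein alone without its partner RIN1-SBP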
GFP quench dose = quenches GFP in dose response, Rin1-Abl counter-screen; shares compounds with Rin1 Abl inh; GFP fluorescence interference/quenching counterscreen; IC50, µM; 230 tested, under 10 active; AID 602182; call rule not given here;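 also: ABL1-eGFP fusion protein alone without its RIN1 binding partner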
Each line names hits and unclear results; the compound was inactive in the other large screens (follow-up assays come after a bar, where shown). Most compounds without a hit are left out; they make up all but 0.79% or so of the library. Rule as the data show it, unless noted: active = inhibition above about 6.5%; inactive = the rest.

O=C1CCC([N+](=O)[O-])C(c2ccc(Br)cc2)N1 (stereo not given)	Rin1 Abl inh 11 | Rin1 Abl conf 8.1 | GFP quencher inactive
CCCSC1=C(C#N)C(c2ccccc2OCC)CC(=O)N1 (stereo not given)	none
O=C(CCCN1C(=O)c2ccccc2C1=O)Nc1ccccc1C(=O)N1CCOCC1	none
COc1ccc(C(=O)NCCc2ccccc2)cc1[N+](=O)[O-]	none
Cc1cccc2cc(C(c3nnnn3C(C)(C)C)N(Cc3ccco3)CC3CCCO3)c(=O)[nH]c12 (stereo not given)	Rin1 Abl inh 5.8 | Rin1 Abl conf 9.1 | GFP quencher inactive
Cc1cc(S(=O)(=O)N2CCN(C(=O)CCC(=O)N3CCOCC3)CC2)ccc1Br	Rin1 Abl inh 16 | Rin1 Abl conf 21 | GFP quencher inactive | GFP quench dose inactive
COc1ccc(CC(N)c2csc(NC(=O)NCCc3ccccc3)n2)cc1 (stereo not given)	Rin1 Abl inh 10 (no result: UCH37 DUB inh, PKA-R2B act, PKA-R1A act) | Rin1 Abl conf 6.8 | GFP quencher inactive
CC(C)(C)NC(=O)c1ccc(NC(=O)c2ccccc2-c2ccccc2C(=O)O)cc1	Rin1 Abl inh 6.5 | Rin1 Abl conf inactive | GFP quencher inactive
Oc1ccc(N=Nc2ccc3c(c2)OCCO3)c2cccnc12	Rin1 Abl inh 11 | Rin1 Abl conf 8.4 | GFP quencher 8.1
OC[C@@H]1CN(Cc2ccc(Cl)cc2)C[C@H](n2cnc3c(NC4CCC4)ncnc32)O1	Rin1 Abl inh 12 (no result: UCH37 DUB inh, PKA-R2B act, PKA-R1A act) | Rin1 Abl conf 9.4 | GFP quencher inactive
O=C(COc1c(Br)cc(Br)c2cccnc12)N1CCCCC1	none
COc1cc2c(cc1OC)CN(CC(=O)NC(=O)NCc1ccco1)CC2	none
CCC(=O)NC(c1ccco1)c1cc(Br)c2cccnc2c1O (stereo not given)	Rin1 Abl inh 7.9 (no result: UCH37 DUB inh, PKA-R2B act, PKA-R1A act) | Rin1 Abl conf 8.1 | GFP quencher inactive
CCOC(=O)CCCCC(=O)c1[nH]c(=O)[nH]c1CN1CCOCC1	Rin1 Abl inh 80 | Rin1 Abl conf 88 | GFP quencher inactive | GFP quench dose inactive
CCOC(CCn1c(SCC(=O)Nc2cc(C)on2)nc2ccccc2c1=O)OCC	Rin1 Abl inh 9.4 | Rin1 Abl conf inactive | GFP quencher inactive
Oc1c(Cl)cc(CN2CCOCC2)c2cccnc12	Rin1 Abl inh 7.4 | Rin1 Abl conf inactive | GFP quencher inactive
CC(=O)c1ccc(NC(=O)N2CCN(c3ccc(C)cc3)C(C)C2)cc1 (stereo not given)	none
Cc1c(N=NC2=C(O)CC(C)(C)CC2=O)c(=O)n(-c2ccccc2)n1C	Rin1 Abl inh 10 | Rin1 Abl conf inactive | GFP quencher inactive
O=C(Cn1nc(-c2ccccc2F)ccc1=O)Nc1ccc(S(=O)(=O)N2CCCCCC2)cc1	none
O=C(O)CCC(=NNc1ccc([N+](=O)[O-])cc1S(=O)(=O)N1CCOCC1)c1cccs1	none (no result: Rin1 Abl inh, PKA-R2B act, PKA-R1A act)
C#CCOCCOCCOCCNc1nc(N2CCN(C(=O)CCCCCCCCCCNC(=O)Cn3cc(C[C@@H](C)O)nn3)CC2)nc(N2CCN(C(=O)CCCCCCCCCCNC(=O)[C@@H](CCSC)n3cc(CCO)nn3)CC2)n1	Rin1 Abl inh 17 (no result: UCH37 DUB inh) | Rin1 Abl conf 16 | GFP quencher inactive
CC1CCN(C(=O)c2[nH]cnc2C(=O)NC2CCN(C(=O)OC(C)(C)C)CC2)CC1	Rin1 Abl inh 10 | Rin1 Abl conf inactive | GFP quencher inactive
CC(NC(=O)C(=O)c1cn(CC(=O)N2CCCC2)c2ccccc12)c1ccccc1 (stereo not given)	none (no result: UCH37 DUB inh)
COc1cccc(NC(=O)CN2CCC(NC(=O)c3ccccc3C)CC2)c1	none (no result: UCH37 DUB inh)
COc1ccccc1OCC(=O)OCC(=O)NCCN1C(=O)CSC1=O	none
O=C(CCC1CCCN(c2ncccn2)C1)N1CCN(c2ccccn2)CC1 (stereo not given)	none
CCOc1ccc(NS(=O)(=O)c2ccc(C(=O)N3CC(C)OC(C)C3)cc2)cc1 (stereo not given)	Rin1 Abl inh 8.9 | Rin1 Abl conf 9.7 | GFP quencher inactive
CCC(C)NC(=O)C1(N2C(=O)c3ccccc3C2=O)CCCC1 (stereo not given)	none
O=C(c1ccc(Br)cc1)N(C1=NCCCCS1)c1ccccc1	none
COc1ccc(C)cc1S(=O)(=O)n1nc(C)cc1C	Rin1 Abl inh 8.4 | Rin1 Abl conf inactive | GFP quencher inactive
COC(=O)c1ccc(CSc2nnc(CNC(=O)c3ccccc3F)o2)o1	Rin1 Abl inh 8.5 | Rin1 Abl conf 11 | GFP quencher inactive
COCCn1c(SCC(=O)Nc2ccc(NC(C)=O)cc2)nc2ccccc2c1=O	none
CCOC(=O)N1CCC2(CC1)C(C#N)=C(N)OC1=C2C(=O)CC(C)C1 (stereo not given)	Rin1 Abl inh 17 | Rin1 Abl conf inactive | GFP quencher inactive
Cc1ccc(S(=O)(=O)N2CCN(C(=O)CSc3ccccn3)CC2)c(C)c1	Rin1 Abl inh 8.2 | Rin1 Abl conf inactive | GFP quencher inactive
Cn1ncc(N=Cc2c(O)ccc3ccccc23)c1C(=O)Nc1cccc(Cl)c1	none
COc1ccc(-c2noc(N3CCC(C(=O)Nc4ccc(F)cc4)CC3)n2)cc1	none
OC[C@@H]1CN(Cc2ccc(-c3ccccc3)cc2)C[C@H](n2cnc3c(NC4CC4)ncnc32)O1	Rin1 Abl inh 26 (no result: UCH37 DUB inh, PKA-R2B act, PKA-R1A act) | Rin1 Abl conf 21 | GFP quencher inactive | GFP quench dose inactive
COC(=O)c1ccc(CSc2nnc(CNC(=O)c3ccc(OC)cc3)o2)o1	none
COc1ccc(OC)c(Nc2cc3ccccc3c(=O)[nH]2)c1	none
CCOC(=O)c1sc(Nc2nc(OC)cc(OC)n2)nc1C	none (no result: Rin1 Abl inh, PKA-R2B act, PKA-R1A act)
COc1cccc(CC(=O)NC2CCCN(Cc3ccc(Cl)cc3)C2)c1 (stereo not given)	none
Cc1cc(C(=O)Nc2c[nH]c(=O)[nH]c2=O)ccc1[N+](=O)[O-]	Rin1 Abl inh 10 | Rin1 Abl conf inactive | GFP quencher inactive
COc1ccc(Nc2nc3c(C)cccc3cc2C#N)cc1	none
N#Cc1c(SCC(=O)Nc2ccccc2C(F)(F)F)sc2c(O)cc(=O)[nH]c12	none
COc1cc2c(C(=O)NCc3ccc(C)o3)cn(CC(C)C)c(=O)c2cc1OC	Rin1 Abl inh 6.9 | Rin1 Abl conf inactive | GFP quencher inactive
CCCCNC(=O)Cn1c(=O)c2c(ncn2CCC(C)C)n(Cc2ccccc2)c1=O	Rin1 Abl inh 20 | Rin1 Abl conf inactive | GFP quencher inactive
COc1ccc(-c2ccc3c(c2)c(C#Cc2ccsc2)c(-c2cc(OC)cc(OC)c2)n3C)cc1	none
Cc1ncc(C[n+]2csc(C)c2C)c(N)n1	Rin1 Abl inh 9.7 | Rin1 Abl conf inactive | GFP quencher inactive
Cc1ccccc1NC(=O)CC1c2ccccc2CC(C)(C)N1C (stereo not given)	none
CC(Oc1ccc(Cl)cc1Cl)C(=O)NNC(=O)c1cccnc1 (stereo not given)	Rin1 Abl inh 8.9 | Rin1 Abl conf inactive | GFP quencher inactive
O=C(Nc1ccn(CCCNCc2ccccn2)c(=O)n1)OCc1ccccc1	none (no result: UCH37 DUB inh)
Cc1cc(C(=O)N/N=C2\CCCc3ccccc32)c(C)o1	Rin1 Abl inh 11 (no result: UCH37 DUB inh) | Rin1 Abl conf inactive | GFP quencher inactive
Cc1ccc(C(=O)N2CCCC(CCC(=O)N3CCN(c4ccccn4)CC3)C2)cn1 (stereo not given)	none
